# Assays:
# Type in all cases: cell-based
# [1] = molecular target: T1, Signal transducer and activator of transcription 3 (Homo sapiens, UniProt P40763); experiment: Inhibition of STAT3 transcriptional activity in human HeLa cells at 100 uM by luciferase reporter gene assay
# Method in brief: (§1)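 STAT3-dependent luciferase reporter gene assay in HeLa cells. Activity is reported as percent inhibition at a single 100 μM concentration, or as an IC50.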
# [2] = molecular target: T1, Signal transducer and activator of transcription 3; experiment: Inhibition of STAT3 transcriptional activity in human HeLa cells by luciferase reporter gene assay; method in brief: as §1
# [3] = molecular target: T1, Signal transducer and activator of transcription 3; experiment: Inhibition of STAT3 dimerization transfected in HEK293 cells at 50 uM after 24 hrs followed by 1 hr stimulation with 50 ng/ml IL-6 by FRET assay
# Method in brief: (§2)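 Cell-based FRET dimerization read-out in HEK293 cells co-expressing STAT3-CFP and STAT3-YFP. Cells were pretreated with compound before IL-6 stimulation, and the FRET signal from the STAT3–STAT3 interaction was measured. Values are given as percent inhibition of the signal.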
# [4] = molecular target: T1, Signal transducer and activator of transcription 3; experiment: Inhibition of STAT3 dimerization transfected in HEK293 cells at 100 uM after 24 hrs followed by 1 hr stimulation with 50 ng/ml IL-6 by FRET assay; settings: 10 uM, in the assay text read “at 10 uM” for “at 100 uM”; method in brief: as §2
# T1 sequence (P40763 whole entry): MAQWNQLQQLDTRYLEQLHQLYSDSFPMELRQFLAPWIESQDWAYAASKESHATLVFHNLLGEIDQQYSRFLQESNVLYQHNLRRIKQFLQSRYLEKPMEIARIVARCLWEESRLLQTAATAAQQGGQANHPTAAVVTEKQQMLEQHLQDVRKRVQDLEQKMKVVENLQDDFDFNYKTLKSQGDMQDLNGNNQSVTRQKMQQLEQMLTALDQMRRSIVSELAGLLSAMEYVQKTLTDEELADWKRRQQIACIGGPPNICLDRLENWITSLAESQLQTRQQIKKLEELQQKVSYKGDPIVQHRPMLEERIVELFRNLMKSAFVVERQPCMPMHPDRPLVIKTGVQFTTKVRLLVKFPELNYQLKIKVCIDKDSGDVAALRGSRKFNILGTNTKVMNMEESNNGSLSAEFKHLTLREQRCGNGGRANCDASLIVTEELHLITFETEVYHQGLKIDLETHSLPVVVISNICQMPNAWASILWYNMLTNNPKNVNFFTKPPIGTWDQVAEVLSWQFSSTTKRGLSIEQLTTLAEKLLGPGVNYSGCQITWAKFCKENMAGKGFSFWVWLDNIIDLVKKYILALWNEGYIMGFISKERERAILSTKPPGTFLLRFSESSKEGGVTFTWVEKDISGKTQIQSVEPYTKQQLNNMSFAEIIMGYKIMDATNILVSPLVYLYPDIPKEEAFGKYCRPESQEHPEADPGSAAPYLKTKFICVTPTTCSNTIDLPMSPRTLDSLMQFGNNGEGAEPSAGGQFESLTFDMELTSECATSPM
SMILES,inhibition [1] [%],IC50 [2] [µM],inhibition [3] [%],inhibition [4] [%]
O=C(Nc1nnc(-c2ccoc2)o1)c1cc(-c2ccccc2)nc2ccccc12,103,72,55,8
Cc1nnc(NC(=O)c2cc(-c3ccccc3)nc3ccccc23)o1,14,,,
O=C(Nc1nnc(-c2ccco2)o1)c1cc(N2CCCCC2)nc2ccccc12,-7,,,
O=C(Nc1nnc(-c2ccco2)o1)c1cc(-c2cccs2)nc2ccccc12,91,63,56,18
O=C(Nc1nnc(-c2ccco2)o1)c1cc(Cl)nc2ccccc12,43,,,
O=C(Nc1nnc(-c2ccco2)o1)c1cc(-c2ccccn2)nc2ccccc12,5,,,
O=C(Nc1nnc(-c2ccco2)o1)c1cc(-c2cccc3ccccc23)nc2ccccc12,121,55,70,14
O=C(Nc1nnc(Cc2ccccc2)o1)c1cc(-c2ccccc2)nc2ccccc12,82,75,61,25
O=C(Nc1nnc(-c2cccs2)o1)c1cc(-c2ccccc2)nc2ccccc12,86,75,56,36
